The target in experiment [1] is GABA-A receptor; anion channel. Put plainly: Inhibitory activity at GABA A receptor, measured by the ability to displace [3H]GABA from GABA A receptor in rat brain. The experiment is classed as tissue-based.
A further experiment concerns the target Translocator protein (Rattus norvegicus, UniProt P16257). Put plainly: Binding affinity against mitochondrial DBI complex (peripheral benzodiazepine receptor) using primary cultures of glial cells. The method, boiled down:
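Glia from cerebella of 8-day-old Sprague–Dawley rat pups, trypsin-dissociated and grown 14 days (~95% astroglia). Cells lysed in 50 mM Hepes pH 7.4, 4 μg protein per tube. Incubated with [3H]4'-chlorodiazepam and competitor for 90 min at 4 °C, then filtered. Nonspecific binding defined with 10 μM 4'-chlorodiazepam. Triplicate competition curves; IC50 by nonlinear regression, converted to Ki (Bylund–Yamamura).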

In experiment [2] the target is GABA-A receptor; anion channel. Kind of experiment: Inhibitory activity at GABA A receptor, measured by the ability to displace [3H]zolpidem from GABA A receptor in rat brain. The experiment is classed as tissue-based.
Experiment [3] is described as follows: Inhibitory activity at GABA B receptor, measured by the ability to displace [3H]baclofen from GABA B receptor in rat brain. The experiment is classed as tissue-based.
The subject of experiment [4] is Rattus norvegicus. Put plainly: Tested for antineophobic activity using the elevated plus maze test administered at 78 umol/kg perorally in rats. The format is functional.
The target of a further experiment is Cannabinoid receptor 1 (Rattus norvegicus, UniProt P20272). Put plainly: Inhibitory activity, measured by displacement [3H]CP-55940 from cannabinoid receptor (CB1) in rat brain. The experiment is classed as tissue-based.
Experiment [5] has as its target Adrenergic receptor alpha. Put plainly: Inhibitory activity by measuring its ability to displace [3H]WB-4101 from alpha-adrenergic receptor in rat brain. The format is tissue-based.
A short description of experiment [6]: Inhibitory activity by measuring its ability to displace [3H]spiperone from dopamine or serotonin 5-HT-1 receptors in rat brain. The experiment is classed as tissue-based.
The next experiment addresses Adrenergic receptor beta (Rattus norvegicus, UniProt P18090+P10608+P26255). Kind of experiment: Inhibitory activity by measuring its ability to displace [125I]pindolol from beta-adrenergic receptor in rat brain. The experiment is classed as tissue-based.
In experiment [7] the target is GABA-A receptor; anion channel. Kind of experiment: Inhibitory activity at GABA A receptor, measured by the ability to displace [35S]TBPS from GABA A receptor in rat brain. The experiment is classed as tissue-based.
The nature of experiment [8]: Inhibitory activity by measuring its ability to displace [3H]glycine from glycine receptor in rat brain. The experiment is classed as tissue-based.
Experiment [9] concerns the target T1, Gastrin/cholecystokinin type B receptor (Rattus norvegicus, UniProt P30553).
T1 sequence (P30553 whole entry): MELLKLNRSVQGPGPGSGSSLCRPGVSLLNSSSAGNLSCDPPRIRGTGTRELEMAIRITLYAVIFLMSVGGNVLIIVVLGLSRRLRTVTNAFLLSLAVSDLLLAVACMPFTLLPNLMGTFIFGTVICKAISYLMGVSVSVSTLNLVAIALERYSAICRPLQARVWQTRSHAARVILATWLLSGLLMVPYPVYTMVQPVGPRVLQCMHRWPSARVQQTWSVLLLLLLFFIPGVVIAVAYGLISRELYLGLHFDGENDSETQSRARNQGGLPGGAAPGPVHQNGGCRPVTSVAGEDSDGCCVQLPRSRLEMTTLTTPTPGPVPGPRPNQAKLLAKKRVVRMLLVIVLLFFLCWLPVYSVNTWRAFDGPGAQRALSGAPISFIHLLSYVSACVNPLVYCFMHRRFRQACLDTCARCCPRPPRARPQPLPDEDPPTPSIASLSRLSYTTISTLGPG
Kind of experiment: Inhibitory activity by measuring its ability to displace [3H]L-365260 from cholecystokinin receptor in rat brain. The experiment is classed as tissue-based.

The target of the next experiment is Glutamate NMDA receptor. Kind of experiment: Inhibitory activity by measuring its ability to displace [3H]-MK-801 from glutamate(NMDA) receptor in rat brain. The format is tissue-based.
Experiment [10] concerns the target Adrenergic receptor alpha. Put plainly: Inhibitory activity by measuring its ability to displace [3H]clonidine from alpha-adrenergic receptor in rat brain. The experiment is classed as tissue-based.
Experiment [11] concerns the target GABA-A receptor; anion channel. Put plainly: Inhibitory activity at GABA A receptor, measured by the ability to displace [3H]flumazenil from GABA A receptor in rat brain. The experiment is classed as tissue-based.
Experiment [12] is described as follows: Tested for inhibitory activity by measuring its ability to displace [3H]AMPA from glutamate (non-NMDA) receptor in rat brain. The format is tissue-based.
Experiment [13] relates to Rattus norvegicus. Kind of experiment: Tested for antineophobic activity administered at 225 umol/kg perorally in adrenalectomized/castrated rats. The format is functional. The method, boiled down: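 Rats of 175–200 g were adrenalectomized and castrated 3 days before the elevated plus maze. Drug was suspended in 1% DMSO/H2O and given by oral gavage 1 h before the test. […] was scored; n = 10 rats, mean ± SEM.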

The subject of experiment [14] is Rattus norvegicus. Put plainly: Tested for antineophobic activity using the elevated plus maze test administered at 57 umol/kg perorally in rats. The format is functional.
The target in experiment [15] is Serotonin 2 (5-HT2) receptor (Rattus norvegicus). Put plainly: Inhibitory activity by measuring its ability to displace [3H]ketanserin from serotonin receptor in rat brain.
The target in experiment [16] is Sigma receptor (Rattus norvegicus). Kind of experiment: Tested for inhibitory activity by measuring its ability to displace [3H]3-PPP from sigma receptor in rat brain.
Experiment [17] deals with Rattus norvegicus. Put plainly: Tested for antineophobic activity using the elevated plus maze test administered at 51 umol/kg perorally in rats. The format is functional.
Experiment [18] concerns the target T2, Opioid receptor (Rattus norvegicus, UniProt P33533+P34975+P33535). Put plainly: Inhibition of [3H]naxolone binding to opiate receptors in rat brain. The experiment is classed as tissue-based.
Experiment [19] has as its system Rattus norvegicus. Put plainly: Tested for antineophobic activity using the elevated plus maze test administered at 55 umol/kg perorally in rats. The experiment is classed as functional.
In experiment [20] the target is T2, Opioid receptor. Kind of experiment: Displacement of [3H]naxolone from opiate receptor of rat brain. On the technique in general: Loss of bound radioactivity is the signal in a displacement assay; it reports binding, not function.

Structures are written as SMILES. “And” between values parts separate entries of the source, which are not always exact repeats. Equal entries are not always repeated. A value given as a limit tells only on which side of the number the result lay.

Chain of Translocator protein (P16257 whole entry, looked up): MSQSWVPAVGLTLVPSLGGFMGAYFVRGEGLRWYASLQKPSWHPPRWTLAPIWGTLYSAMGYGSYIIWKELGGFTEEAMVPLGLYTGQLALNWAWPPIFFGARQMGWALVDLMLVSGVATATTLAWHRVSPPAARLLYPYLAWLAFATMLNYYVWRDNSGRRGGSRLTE
Chain of Cannabinoid receptor 1 (P20272 whole entry): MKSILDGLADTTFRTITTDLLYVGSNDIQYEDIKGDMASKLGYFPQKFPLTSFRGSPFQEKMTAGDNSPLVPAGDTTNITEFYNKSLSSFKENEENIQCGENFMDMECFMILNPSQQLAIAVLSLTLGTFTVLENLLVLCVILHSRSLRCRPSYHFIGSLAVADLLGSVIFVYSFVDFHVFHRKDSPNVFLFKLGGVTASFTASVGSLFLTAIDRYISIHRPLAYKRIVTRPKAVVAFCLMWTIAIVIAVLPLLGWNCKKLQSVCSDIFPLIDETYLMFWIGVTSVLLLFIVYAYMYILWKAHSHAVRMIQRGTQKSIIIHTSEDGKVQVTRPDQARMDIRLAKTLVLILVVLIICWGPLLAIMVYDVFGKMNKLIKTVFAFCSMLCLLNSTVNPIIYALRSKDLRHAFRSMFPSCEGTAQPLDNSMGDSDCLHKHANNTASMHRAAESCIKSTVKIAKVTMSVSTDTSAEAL

As to `O=C(Cc1c(-c2ccccc2)[nH]c2ccccc12)N1CCCCC1`, the IC50 (in [1]; in [2]; in experiment [3]; at Cannabinoid receptor 1; in experiment [5]; in experiment [6]) was over 1 µM in each case. In addition, the IC50 (on Adrenergic receptor beta; in [7]; in experiment [8]; in experiment [9]; at Glutamate NMDA receptor; in experiment [10]) was over 1 µM each time. Besides, the IC50 in [11] and in experiment [12] was over 1 µM throughout. Besides, the Ki (usually the equilibrium dissociation constant of an inhibitor or competing ligand from its target) at Translocator protein is 0.35 µM. Moreover, the No. of entries in the experiment with Rattus norvegicus [4] worked out at 2.3. Moreover, the Time in the experiment with Rattus norvegicus [4] is 5.7%.
For `CCCCCCN(CCCCCC)C(=O)Cc1c(-c2ccc(F)cc2)[nH]c2ccccc12`, the IC50 (in experiment [1]; in experiment [2]; in experiment [3]; at Cannabinoid receptor 1; in experiment [5]; in [6]) was over 1 µM in each case. The IC50 (at Adrenergic receptor beta; in [7]; in [8]; in experiment [9]; at Glutamate NMDA receptor; in experiment [10]) was over 1 µM throughout. Moreover, the IC50 in [11] and in experiment [12] was over 1 µM each time. At Translocator protein, this compound registered a Ki of 0.0044 µM. In addition, the No. of entries was 4.9 and 5.5 with Rattus norvegicus [13]; 2.1 with Rattus norvegicus [14]. Besides, in the experiment on Rattus norvegicus [13], the Time spent is 22 s and 25 s. Moreover, in the experiment on Rattus norvegicus [14], the Time is on record as 4.5%.
`CCCCCCN(CCCCCC)C(=O)Cc1c(-c2ccc(Cl)cc2)[nH]c2ccc(Cl)cc12`: the IC50 (in experiment [1]; in experiment [2]; in [3]; in experiment [15]; at Cannabinoid receptor 1; in experiment [5]) was over 1 µM in each case. Further, the IC50 (in [16]; in experiment [6]; at Adrenergic receptor beta; in experiment [7]; in [8]; in experiment [9]) was over 1 µM throughout. The 50% inhibitory concentration (IC50) (on Opioid receptor [18]; on Glutamate NMDA receptor; in [10]; in [11]; in experiment [12]) was over 1 µM each time. Besides, on Translocator protein, the Ki amounted to 0.0036 µM. The No. of entries in the experiment with Rattus norvegicus [17] is recorded as 2.3. Besides, in the experiment with Rattus norvegicus [17], the Time is on record as 5.3%.
Take `CCCCCCN(CCCCCC)C(=O)Cc1c(-c2ccccc2)[nH]c2ccc(Cl)cc12`: the IC50 (in experiment [1]; in experiment [2]; in [3]; at Cannabinoid receptor 1; in experiment [5]; in experiment [6]) was over 1 µM in each case. Further, the IC50 (on Adrenergic receptor beta; in experiment [7]; in experiment [8]; in experiment [9]; on Glutamate NMDA receptor; in experiment [10]) was over 1 µM each time. For the same compound, the IC50 in experiment [11] and in experiment [12] was over 1 µM throughout. This compound also yielded a Ki on Translocator protein of 0.0041 µM. Further, the No. of entries in the experiment with Rattus norvegicus [19] is given as 2.3. Further, the Time in the experiment with Rattus norvegicus [19] was 4.3%.
In the case of `CCCN(CCC)C(=O)Cc1c(-c2ccc(F)cc2)[nH]c2ccccc12`, the IC50 (in experiment [1]; in experiment [2]; in experiment [3]; in experiment [15]; on Cannabinoid receptor 1; at Opioid receptor [20]) was over 1 µM throughout. Further, the IC50 (in experiment [5]; in experiment [16]; in experiment [6]; at Adrenergic receptor beta; in experiment [7]; in experiment [8]) was over 1 µM in each case. The IC50 (in [9]; at Glutamate NMDA receptor; in experiment [10]; in experiment [11]; in experiment [12]) was over 1 µM throughout. Moreover, the Ki on Translocator protein worked out at 0.1 µM.

Source of the values: ChEMBL document CHEMBL1126834, “Chemistry, binding affinities, and behavioral properties of a new class of "antineophobic" mitochondrial DBI receptor complex (mDRC) ligands” (J Med Chem, 1993).
